Data published in PMC4633019 (Journal of natural products, 2015).
≈ marks a conversion by molar mass, not a printed value. Where a SMILES comes first, the peptide text is derived from it. [ ]: non-standard residue; d: D form. The star is where a group is joined. Sta = CC(C)C[C@H](N)[C@@H](O)CC(=O)O; Isovaleryl = CC(C)CC(=O)*

Experiments:
HEK293 cells = experiment: Mammalian cell viability assay; type: cell-based, human; details: up to highest tested concentrations
Method in brief: (§1)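 Viability was read with Cell TiterGlo reagent, used according to the manufacturer's instructions, in 1536-well format with a plate-imager read-out. The same procedure was applied to human RBCs.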

HepG2 cells = experiment: Mammalian cell viability assay; type: cell-based, human; details: up to highest tested concentrations
Method in brief: as §1

[1] = tested on: Plasmodium falciparum (cp250, Dd2, HB3, 7G8, GB4 lines); experiment: SYBR Green DNA-staining parasite viability assay; type: cell-based
Method in brief: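 Infected RBCs (0.3% parasitemia, 2.5% hematocrit final) in culture medium received pin-transferred test compound. Incubated 72 h at 37 °C in humidified 5% CO2. Lysis buffer was then added (20 mM Tris-HCl, 10 mM EDTA, 0.16% saponin, 1.6% Triton-X, 10× SYBR Green I), followed by overnight incubation at 22–24 °C in the dark. Fluorescence was read at 485/535 nm. Controls: artemisinin and mefloquine as positive, DMSO as negative.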

Jurkat cells = details: cited from earlier work
[2] = tested on: P. falciparum plasmepsins (aspartyl protease activity of Pf extracts); experiment: Plasmepsin protease assay with P. falciparum extract and FRET peptide substrate; type: biochemical, Plasmodium falciparum; details: freshly prepared P. falciparum extracts

Structure (SMILES): COCC(=O)N[C@@H](C(=O)N1NCCC[C@H]1C(=O)N[C@@H](Cc1ccccc1)[C@@H](O)[C@H](C)C(=O)N[C@@H]1CCN(C(N)=O)C1=O)[C@H](O)C(C)C [25-epi-actinoramide A]
- toxicity to HEK293 cells (in words) (HEK293 cells): no toxicity
- toxicity to HepG2 cells (in words) (HepG2 cells): no toxicity

Structure (SMILES): COCC(=O)N[C@@H](C(=O)N1NCCC[C@H]1C(=O)N[C@@H](Cc1ccccc1)[C@@H](O)[C@H](C)C(=O)NC1CNC(=O)NC1=O)[C@H](O)C(C)C (stereo partly drawn) [Actinoramide F, actinoramide F]
- antimalarial activity (in words) [1]: no antimalarial activity

Structure (SMILES): COCC(=O)N[C@@H](C(=O)N1NCCC[C@H]1C(=O)N[C@@H](Cc1ccccc1)[C@@H](O)[C@H](C)C(=O)N[C@H]1CCN(C(N)=O)C1=O)[C@H](O)C(C)C [actinoramide A]
- toxicity to HEK293 cells (in words) (HEK293 cells): no toxicity
- toxicity to HepG2 cells (in words) (HepG2 cells): no toxicity
- EC50 (cytotoxicity) (Jurkat cells): ≈ 60 μg/mL

Structure (SMILES): COCC(=O)N[C@@H](C(=O)N1N=CCC[C@H]1C(=O)N[C@@H](Cc1ccccc1)[C@@H](O)[C@H](C)C(=O)N[C@H]1CCN(C(N)=O)C1=O)[C@H](O)C(C)C [actinoramide D]
- decrease in potency (vs actinoramide A) ([1]; depending on the parasite strain): 6–20 fold

Structure (SMILES): COCC(=O)N[C@@H](C(=O)N1NCCC[C@H]1C(=O)N[C@@H](Cc1ccccc1)[C@@H](O)[C@H](C)C(=O)N[C@H]1CCC(=O)NC1=O)[C@H](O)C(C)C [padanamide B, reference compound]
- EC50 (cytotoxicity) (Jurkat cells): ~20 µg/mL (≈ 30.9 µM)

Structure (SMILES): CC(C)CC(=O)N[C@H](C(=O)N[C@H](C(=O)N[C@@H](CC(C)C)[C@@H](O)CC(=O)N[C@@H](C)C(=O)N[C@@H](CC(C)C)[C@@H](O)CC(=O)O)C(C)C)C(C)C [pepstatin] (Isovaleryl-VV[Sta]A[Sta]-OH)
- inhibition of aspartyl protease (plasmepsin) activity (in words) [2]: potently inhibited
